# Molecular target: T1, Sodium-dependent dopamine transporter (Rattus norvegicus, UniProt P23977)
# Assay: Binding affinity against dopamine transporter using radioligand as [3H]GBR 12935
# Method in brief: (§1)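 DAT binding by displacement of 2 nM [3H]GBR 12935 or 0.01 nM [125I]RTI 55. Drugs were in 55.2 mM sodium phosphate buffer, pH 7.4, with 1 mg/mL BSA; radioligand was in the same buffer with chymostatin, leupeptin, EDTA and EGTA. Incubated in triplicate for 18-24 h at 4 °C to equilibrium, then filtered over polyethylenimine-presoaked GF/B filters. IC50 derived.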
# T1 sequence (P23977 whole entry): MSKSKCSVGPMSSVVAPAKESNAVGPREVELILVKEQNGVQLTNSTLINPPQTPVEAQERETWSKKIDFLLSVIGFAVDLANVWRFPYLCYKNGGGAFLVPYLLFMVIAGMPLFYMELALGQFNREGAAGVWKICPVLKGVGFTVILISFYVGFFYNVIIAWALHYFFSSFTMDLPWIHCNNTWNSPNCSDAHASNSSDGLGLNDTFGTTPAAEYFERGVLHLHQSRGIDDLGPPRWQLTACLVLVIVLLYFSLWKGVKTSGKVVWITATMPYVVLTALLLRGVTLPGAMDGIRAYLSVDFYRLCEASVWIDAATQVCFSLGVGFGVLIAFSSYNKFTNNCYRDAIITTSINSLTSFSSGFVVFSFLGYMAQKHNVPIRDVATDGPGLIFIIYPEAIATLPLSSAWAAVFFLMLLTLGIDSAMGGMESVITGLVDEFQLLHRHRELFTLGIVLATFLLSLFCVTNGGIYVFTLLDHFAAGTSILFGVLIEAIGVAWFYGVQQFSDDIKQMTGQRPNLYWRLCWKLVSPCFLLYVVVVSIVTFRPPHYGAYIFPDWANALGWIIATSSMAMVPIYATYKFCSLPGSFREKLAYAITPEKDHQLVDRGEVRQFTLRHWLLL
row,Compound,IC50 [nM]
1,CNCCN(C)CCOC(c1ccccc1)c1ccccc1,834
2,c1ccc(CCCNC[C@H]2CCCN2CCOC(c2ccccc2)c2ccccc2)cc1,747
3,C[C@@H]1CN(CCOC(c2ccccc2)c2ccccc2)[C@@H](C)CN1C/C=C/c1ccccc1,103
4,C[C@@H]1CN(CCOC(c2ccc(F)cc2)c2ccc(F)cc2)[C@@H](C)CN1,106
5,c1ccc(C(OCCN2CCNCC2)c2ccccc2)cc1,110
6,c1ccc(CCCN2CCCCC(NCCOC(c3ccccc3)c3ccccc3)C2)cc1 (centres undefined),74
7,CC(C)(CN)CNCCOC(c1ccccc1)c1ccccc1,1460
8,c1ccc(C(OCCN2CCCNCC2)c2ccccc2)cc1,1360
9,c1ccc(CCCN2CCCN(CCOC(c3ccccc3)c3ccccc3)CC2)cc1,7.9
10,C[C@@H]1CN(CCOC(c2ccc(F)cc2)c2ccc(F)cc2)[C@@H](C)CN1CCOC(c1ccc(F)cc1)c1ccc(F)cc1,36
11,c1ccc(CCCN2CCCCN(CCOC(c3ccccc3)c3ccccc3)CC2)cc1,864
12,CC(C)(CNCCCc1ccccc1)CNCCOC(c1ccccc1)c1ccccc1,169
13,CN(CCCc1ccccc1)CCN(C)CCOC(c1ccccc1)c1ccccc1,27
14,Fc1ccc(C(OCCN2CCCNCC2)c2ccc(F)cc2)cc1,143
15,c1ccc(CCCNC[C@@H]2CCCN2CCOC(c2ccccc2)c2ccccc2)cc1,5.1
16,Oc1cccc(CCCNC[C@@H]2CCCN2CCOC(c2ccccc2)c2ccccc2)c1,222
17,c1ccc(CCCNC2CCCCN(CCOC(c3ccccc3)c3ccccc3)C2)cc1 (centres undefined),20
18,C[C@@H]1CN(CCOC(c2ccccc2)c2ccccc2)[C@@H](C)CN1,1000

# Molecular target: T1, Sodium-dependent dopamine transporter
# Assay: Inhibition of dopamine DA reuptake
# Method in brief: (§2)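 Uptake into synaptosomes in Krebs-phosphate buffer, pH 7.4, with ascorbic acid 1 mg/mL and pargyline 50 µM. Final tracer was 5 nM [3H]DA or 2 nM [3H]5HT. Incubated at 25 °C for 15 min (DA) or 30 min (5HT), then filtered and filter tritium counted. IC50 derived.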
row,Compound,IC50 [nM]
1,CNCCN(C)CCOC(c1ccccc1)c1ccccc1,545
2,c1ccc(CCCNC[C@H]2CCCN2CCOC(c2ccccc2)c2ccccc2)cc1,127
3,C[C@@H]1CN(CCOC(c2ccccc2)c2ccccc2)[C@@H](C)CN1C/C=C/c1ccccc1,20
4,C[C@@H]1CN(CCOC(c2ccc(F)cc2)c2ccc(F)cc2)[C@@H](C)CN1,30
5,c1ccc(C(OCCN2CCNCC2)c2ccccc2)cc1,124
6,c1ccc(CCCN2CCCCC(NCCOC(c3ccccc3)c3ccccc3)C2)cc1 (centres undefined),57
7,CC(C)(CN)CNCCOC(c1ccccc1)c1ccccc1,453
8,c1ccc(C(OCCN2CCCNCC2)c2ccccc2)cc1,651
9,c1ccc(CCCN2CCCN(CCOC(c3ccccc3)c3ccccc3)CC2)cc1,7.2
10,C[C@@H]1CN(CCOC(c2ccc(F)cc2)c2ccc(F)cc2)[C@@H](C)CN1CCOC(c1ccc(F)cc1)c1ccc(F)cc1,86
11,c1ccc(CCCN2CCCCN(CCOC(c3ccccc3)c3ccccc3)CC2)cc1,93
12,CC(C)(CNCCCc1ccccc1)CNCCOC(c1ccccc1)c1ccccc1,83
13,Fc1ccc(C(OCCN2CCCNCC2)c2ccc(F)cc2)cc1,17
14,c1ccc(CCCNC[C@@H]2CCCN2CCOC(c2ccccc2)c2ccccc2)cc1,0.7
15,Oc1cccc(CCCNC[C@@H]2CCCN2CCOC(c2ccccc2)c2ccccc2)c1,31
16,c1ccc(CCCNC2CCCCN(CCOC(c3ccccc3)c3ccccc3)C2)cc1 (centres undefined),9.3
17,C[C@@H]1CN(CCOC(c2ccccc2)c2ccccc2)[C@@H](C)CN1,138

# Molecular target: T1, Sodium-dependent dopamine transporter
# Assay: Compound was tested for binding affinity against dopamine transporter using radioligand as [3H]-RTI 55
# Method in brief: as §1
row,Compound,IC50 [nM]
1,C[C@@H]1CN(CCOC(c2ccc(F)cc2)c2ccc(F)cc2)[C@@H](C)CN1,44

# Molecular target: Sodium-dependent serotonin transporter (Rattus norvegicus, UniProt P31652)
# Sequence (P31652 whole entry): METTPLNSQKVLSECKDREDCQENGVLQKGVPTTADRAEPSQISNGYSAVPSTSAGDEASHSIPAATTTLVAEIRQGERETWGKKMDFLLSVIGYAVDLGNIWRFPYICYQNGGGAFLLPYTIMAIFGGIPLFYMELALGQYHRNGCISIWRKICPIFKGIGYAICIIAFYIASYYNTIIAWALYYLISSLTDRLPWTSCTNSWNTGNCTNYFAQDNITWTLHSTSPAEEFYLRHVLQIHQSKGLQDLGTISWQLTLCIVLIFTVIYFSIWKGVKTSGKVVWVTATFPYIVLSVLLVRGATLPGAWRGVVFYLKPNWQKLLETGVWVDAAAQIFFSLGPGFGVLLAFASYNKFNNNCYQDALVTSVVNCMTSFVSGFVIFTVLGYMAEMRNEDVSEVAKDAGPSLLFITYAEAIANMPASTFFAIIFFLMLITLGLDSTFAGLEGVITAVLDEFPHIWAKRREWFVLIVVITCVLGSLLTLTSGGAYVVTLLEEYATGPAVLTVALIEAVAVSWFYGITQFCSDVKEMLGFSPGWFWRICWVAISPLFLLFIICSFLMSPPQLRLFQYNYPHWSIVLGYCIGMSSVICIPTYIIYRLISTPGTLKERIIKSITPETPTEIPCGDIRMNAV
# Assay: Inhibition of [3H]5-HT reuptake at rat serotonin transporter
# Method in brief: as §2
row,Compound,IC50 [nM]
1,CNCCN(C)CCOC(c1ccccc1)c1ccccc1,> 10000
2,c1ccc(CCCNC[C@H]2CCCN2CCOC(c2ccccc2)c2ccccc2)cc1,3210
3,C[C@@H]1CN(CCOC(c2ccccc2)c2ccccc2)[C@@H](C)CN1C/C=C/c1ccccc1,2680
4,C[C@@H]1CN(CCOC(c2ccc(F)cc2)c2ccc(F)cc2)[C@@H](C)CN1,8940
5,c1ccc(C(OCCN2CCNCC2)c2ccccc2)cc1,9570
6,c1ccc(CCCN2CCCCC(NCCOC(c3ccccc3)c3ccccc3)C2)cc1 (centres undefined),2860
7,CC(C)(CN)CNCCOC(c1ccccc1)c1ccccc1,> 10000
8,c1ccc(C(OCCN2CCCNCC2)c2ccccc2)cc1,14300
9,c1ccc(CCCN2CCCN(CCOC(c3ccccc3)c3ccccc3)CC2)cc1,34100
10,C[C@@H]1CN(CCOC(c2ccc(F)cc2)c2ccc(F)cc2)[C@@H](C)CN1CCOC(c1ccc(F)cc1)c1ccc(F)cc1,4240
11,c1ccc(CCCN2CCCCN(CCOC(c3ccccc3)c3ccccc3)CC2)cc1,1590
12,CC(C)(CNCCCc1ccccc1)CNCCOC(c1ccccc1)c1ccccc1,1890
13,CN(CCCc1ccccc1)CCN(C)CCOC(c1ccccc1)c1ccccc1,2450
14,Fc1ccc(C(OCCN2CCCNCC2)c2ccc(F)cc2)cc1,2080
15,c1ccc(CCCNC[C@@H]2CCCN2CCOC(c2ccccc2)c2ccccc2)cc1,986
16,Oc1cccc(CCCNC[C@@H]2CCCN2CCOC(c2ccccc2)c2ccccc2)c1,857
17,c1ccc(CCCNC2CCCCN(CCOC(c3ccccc3)c3ccccc3)C2)cc1 (centres undefined),1480
18,C[C@@H]1CN(CCOC(c2ccccc2)c2ccccc2)[C@@H](C)CN1,25300

# Molecular target: Monoamine transporters; serotonin & dopamine (Rattus norvegicus) (UniProt P31652+P23977)
# Sequence (P23977 whole entry, looked up): as the sequence (P23977 whole entry) above
# Sequence (P31652 whole entry, looked up): as the sequence (P31652 whole entry) above
# Assay: Ratio of binding affinities of Serotonin transporter vs Dopamine transporter reuptake
# Type: protein assay
# Method in brief: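 Ratio is the IC50 for [3H]5HT reuptake over the IC50 for [3H]DA reuptake. Both were measured in synaptosomes at 25 °C: 2 nM [3H]5HT for 30 min and 5 nM [3H]DA for 15 min, in Krebs-phosphate buffer, pH 7.4, with pargyline and ascorbic acid.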
row,Compound,Ratio
1,c1ccc(CCCNC[C@H]2CCCN2CCOC(c2ccccc2)c2ccccc2)cc1,25
2,C[C@@H]1CN(CCOC(c2ccccc2)c2ccccc2)[C@@H](C)CN1C/C=C/c1ccccc1,134
3,C[C@@H]1CN(CCOC(c2ccc(F)cc2)c2ccc(F)cc2)[C@@H](C)CN1,298
4,c1ccc(C(OCCN2CCNCC2)c2ccccc2)cc1,1.1
5,c1ccc(CCCN2CCCCC(NCCOC(c3ccccc3)c3ccccc3)C2)cc1 (centres undefined),50
6,c1ccc(C(OCCN2CCCNCC2)c2ccccc2)cc1,22
7,c1ccc(CCCN2CCCN(CCOC(c3ccccc3)c3ccccc3)CC2)cc1,4740
8,C[C@@H]1CN(CCOC(c2ccc(F)cc2)c2ccc(F)cc2)[C@@H](C)CN1CCOC(c1ccc(F)cc1)c1ccc(F)cc1,2.4
9,c1ccc(CCCN2CCCCN(CCOC(c3ccccc3)c3ccccc3)CC2)cc1,17
10,CC(C)(CNCCCc1ccccc1)CNCCOC(c1ccccc1)c1ccccc1,23
11,Fc1ccc(C(OCCN2CCCNCC2)c2ccc(F)cc2)cc1,122
12,c1ccc(CCCNC[C@@H]2CCCN2CCOC(c2ccccc2)c2ccccc2)cc1,1410
13,Oc1cccc(CCCNC[C@@H]2CCCN2CCOC(c2ccccc2)c2ccccc2)c1,28
14,c1ccc(CCCNC2CCCCN(CCOC(c3ccccc3)c3ccccc3)C2)cc1 (centres undefined),159
15,C[C@@H]1CN(CCOC(c2ccccc2)c2ccccc2)[C@@H](C)CN1,183
